Calb FLC: C. albicans growth inhibition with fluconazole, primary screen, CaCi-2 strain, Alamar Blue fluorescence; C. albicans CaCi-2 (fluconazole-resistant clinical isolate) + fluconazole, 48 h; AID 1979, 2009; actives 0.57% (n = 300,000); growth inhibition, % (concentration not given with the values);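 active = growth inhibition above about 58% in most replicates, limit read from the data, passing the limit was not always enough; inconclusive = exactly half the replicates above a set limit; inactive = most replicates below a set limit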;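 note: all wells also contain fluconazole at 8 µg/ml as a sub-toxic cotreatment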
Beta cell apopt: inhibitors of cytokine-induced beta cell apoptosis, primary screen, luminescence; INS-1E cytokine-induced death, ATP luminescence, 48 h; percent of positive-control rescue, neutral wells zero; protection from apoptosis, % (concentration not given with the values); actives 0.8% (n = 300,000); AID 435005, 2010;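 active = Every replicate reaches about 75%, or at least half do and their mean reaches it too, limit read from the data; inconclusive = At least half of replicates reach the limit but their mean does not; inactive = Under half of replicates reach the limit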;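 note: higher means more ATP so stronger rescue from cytokine killing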
CSC inhib: cancer stem cell viability inhibitors, primary screen, luminescence. cancer stem cell-like cells viability. inhibition, % at 7.5 µM. AID 2717, 2010. actives 1.1% (n = 300,000); in the data active = inhibition above about 75%; inconclusive = no clear call, values can overlap the other calls; tested in HMLE shEcad cells
Mdm2-MdmX inh: inhibitors of human Mdm2-MdmX association, primary screen, cell-based, luminescence, split luciferase, SaOS-2, uHTS | inhibition, % at 8 µM | actives 3% (n = 330,000) | Protein Mdm4 (Homo sapiens) + E3 ubiquitin-protein ligase Mdm2 (Homo sapiens), … | SaOS-2 split-luciferase Mdm2/MdmX complementation | AID 485346, 2010;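 active = inhibition of at least 50% at 8 µM in the primary screen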
SKKanGAS inh: S. pyogenes SKKanGAS growth inhibitors in kanamycin, primary screen, streptokinase expression inhibitor project, SKKanGAS strain, BacTiter-Glo luminescence | 6 h | inhibition, % at 7.5 µM | actives 1.3% (n = 300,000) | AID 1662, 2009;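 active = mean replicate score, as percent of positive control median, at least 50; inconclusive = mean below 50 but one replicate at or above 50; inactive = mean and every replicate below 50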;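 note: strain carries kanamycin resistance gene driven by streptokinase promoter and grows in 40 µg/ml kanamycin; loss of luminescence reflects streptokinase promoter inhibition or plain growth inhibition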
T cruzi repl: inhibitors of intracellular T. cruzi growth, primary screen, luminescence, NIH3T3 host cells | T. cruzi beta-gal in NIH3T3, 90 h | inhibition, % (concentration not given with the values) | actives 1.4% (n = 300,000) | AID 1885, 2009;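 active = mean inhibition across valid replicates above about 55%, limit read from the data; inconclusive = mean below that limit but half or more replicates reach it; inactive = mean below it, under half of replicates reach it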;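 note: signal also drops with host cell toxicity which is not excluded here; higher percent means less beta-gal luminescence so fewer parasites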
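System: Mouse NIH/3T3 fibroblasts infected with β-gal-expressing T. cruzi Tulahuen C4 | Quantity: NIH/3T3 cells, 5,000 per well | Reagent: 5000 reporter trypomastigotes per well | Dosing: Compound pinned at 50 nL/well, DMSO | Schedule: 3 h host attachment, then at least 90 h co-culture | Detection: GalScreen luminescence, 60 min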
Numbers stand for hits; 0 = inactive; ? = inconclusive; - = not tested or not shown. Rows were chosen to be rich in hits. Some 5.7% of all compounds tested hit in one or more screens of this group.

SMILES	Calb FLC	Beta cell apopt	CSC inhib	Mdm2-MdmX inh	SKKanGAS inh	T cruzi repl
O=C(N/N=C/c1cc(Cl)cc([N+](=O)[O-])c1O)NC12CC3CC(CC(C3)C1)C2	0	0	82	0	50	0
O=C(CN1C(=O)S/C(=C/c2cccs2)C1=O)N1CCCC1	-	0	0	0	-	-
Cc1ccc(-n2sc3ccccc3c2=O)cc1S(=O)(=O)N1CCCCC1	0	0	0	0	90	78
Cc1ccc(S(=O)(=O)N2CCOCC2)cc1NC(=O)COC(=O)C1(C)CC1(Cl)Cl (configuration not stated)	-	0	0	0	-	-
COc1ccc(-c2nc3c(c(=O)[nH]c(=O)n3Cc3ccccc3)n2Cc2ccccc2)cc1	0	0	0	0	0	61
COc1ccc(/C=C2\SC(=S)N(CCC(=O)Nc3ccc(C(=O)O)cc3)C2=O)cc1	0	0	0	0	0	0
CCCN(C(=O)c1cc(S(=O)(=O)N2CCCCCC2)ccc1OC)C1CCS(=O)(=O)C1 (configuration not stated)	0	0	0	0	0	0
CC(C)c1ccc(NS(=O)(=O)c2ccc3c(c2)NC(=O)CO3)cc1	0	-	-	0	0	0
Clc1ccc(C2[C@H]3CN(Cc4cccnc4)[C@H](c4ccccc4)C34CC2(c2ccccc2)C4)cn1 (some centres not stated)	0	0	0	0	0	56
Cc1nn(C)cc1S(=O)(=O)N1CCN(Cc2cccc(Cl)c2)CC1	0	0	0	0	0	0
CCC1CCCCN1C(=O)COC(=O)CN(C)S(=O)(=O)c1ccc(NC(C)=O)cc1 (configuration not stated)	0	0	0	0	0	0
Fc1ccc(Oc2nc(-c3ccccc3)nnc2C(F)(F)F)cc1	0	0	0	0	0	0
CCC(C(=O)Nc1cc(OC)c(NC(=O)c2ccccc2)cc1OC)c1ccccc1 (configuration not stated)	0	0	79	0	0	0
Cc1nn(CC(=O)N2c3ccccc3NC(=O)C2(C)C)c(C)c1[N+](=O)[O-]	0	-	0	0	0	0
CCOc1ccccc1N1CCN(Cc2cccc(OC)c2OC)CC1	0	0	0	0	0	0
O=C(Nc1n[nH]c(=S)s1)c1ccc2ccccc2c1	0	0	0	0	0	0
CCOC(=O)c1cc(-c2ccc(F)cc2)n(CCC(=O)NC2CCN(Cc3ccccc3)CC2)c1C	0	0	0	0	0	77.8
CCOC(=O)c1c(NC(=O)CN2CCN(C)CC2)sc(C(=O)Nc2ccccc2)c1C	0	0	79	0	0	0
O=c1[nH]c(NNC(=S)NC2CCCCC2)nc2c1C1(CCCC1)Cc1ccccc1-2	0	0	?	0	74	0
CCCn1c2c(c(O)c(C(=O)Nc3ccc(OC)cc3)c1=O)CCCC2	0	0	0	0	0	61.2
COc1ccc(OCCCC(=O)Nc2nc(-c3ccccn3)cs2)cc1	0	0	0	0	73	62
COc1cc(/C=N/NC(N)=S)ccc1OCc1ccc(C)cc1	0	0	76	0	0	58
C#CCOCCOCCOCCNc1nc(N2CCN(C(=O)CCCCCCCCCCNC(=O)Cn3cc(C[C@@H](C)O)nn3)CC2)nc(N2CCN(C(=O)CCCCCCCCCCNC(=O)[C@H](CCCN=C(N)N)n3cc(C[C@@H](C)CC)nn3)CC2)n1	0	0	0	0	0	66
COc1ccc(/C=C2/SC(=O)N(CCC(=O)Nc3ccc(C)cc3)C2=O)cc1OC	0	0	0	0	0	0
COC(=O)[C@H](Cc1ccccc1)NC(=O)NCCc1ccccc1F	0	0	0	0	0	0
SMILES	Calb FLC	Beta cell apopt	CSC inhib	Mdm2-MdmX inh	SKKanGAS inh	T cruzi repl
CC1(C)CC(=O)C2=C(C1)Oc1ncn(CCCO)c(=N)c1C2c1ccccc1 (configuration not stated)	0	0	0	0	0	0
CCN(c1ccc(OC)cc1)S(=O)(=O)c1nnc(NC(=O)c2ccco2)s1	0	0	0	0	0	0
CSc1ccccc1C(=O)N1CCC(n2nccc2NC(=O)C(C)(C)C)CC1	0	0	0	0	0	0
C/C(=N\NC(=O)c1cc([N+](=O)[O-])cc([N+](=O)[O-])c1)c1ccco1	0	0	0	0	0	57
O=c1ccc(N=Nc2ccccc2)ccc1O	101	0	0	-	91	0
CCc1ccc2[nH]c(O)c(N=Nc3nc(-c4ccccc4)cs3)c2c1	0	0	0	0	53	0
COc1cccc(/C=N/NC(=O)c2cccc3ccccc23)c1OC	0	0	0	0	0	0
O=C(CCCc1nc2ccccc2s1)Nc1nccs1	0	-	0	0	0	0
Cc1ncc(CO)c(/C=N/NC(=O)c2cc(Br)ccc2O)c1O	?	0	0	0	92	0
COc1ccc(NC(=O)n2ncc3cc(Cl)ccc32)cc1OC	0	0	0	0	0	0
COC(=O)[C@@]1(Cc2ccc(OC)cc2)[C@@H]2[C@@H](CC(=O)[C@H]2CC(=O)C(=O)N(C)C)CN1C(=O)c1ccccc1	0	0	0	0	0	0
COc1cccc(C(=O)NC(=S)Nc2ccccc2N2CCCCC2)c1	0	-	0	0	64.9	0
CC1(C)N=C(N)N=C(N)N1c1cccc(C(=O)O)c1	0	0	0	0	0	0
COc1cccc(NC(=S)N2CCn3cccc3C2c2cccnc2)c1 (configuration not stated)	0	0	0	0	0	76
C/C(Cn1cnc([N+](=O)[O-])n1)=N/NC(=O)COc1ccccc1Cl	0	0	0	0	0	56
CC(=O)c1ccc(NC(=S)NCc2cccnc2)cc1	0	100	0	0	0	0
CCn1c(SCC(=O)NCCc2ccccc2)nc2sc3c(c2c1=O)CCN(C)C3	0	0	0	0	0	-
COc1ccc(C(=O)NC(=O)CSc2n[nH]c(N)n2)cc1	-	0	0	0	-	-
c1ccc2c(c1)nc(Nc1ccc(N3CCCCC3)cc1)c1nncn12	0	0	0	0	59	0
C/C(=N\NC(=O)c1c(Cl)c(C)nn1C)c1cccc(NC(=O)c2cccc(F)c2)c1	0	0	0	0	55	0
O=C(c1cc(-c2cccc(Cl)c2)nc2ccccc12)N1CCN(c2ccccn2)CC1	0	96	0	0	0	0
CCC(NC(=S)NC1CCCCC1)c1ccc(C(C)C)cc1 (configuration not stated)	0	0	0	0	65	0
O=C(c1cnn2c(C(F)(F)F)cc(-c3ccccc3)nc12)N1CCCc2ccccc21	0	0	0	0	0	0
O=C(c1cc(-c2ccncc2)nc2ccc(Br)cc12)N1CCN(c2ccccn2)CC1	0	0	0	0	0	?
O=C(c1cnn2c(C(F)(F)F)cc(-c3ccccc3)nc12)N1CCCCC1c1cccnc1 (configuration not stated)	0	0	0	0	0	59
Cn1ncc2c(NNC(=O)c3ccccc3Cl)ncnc21	0	0	0	0	0	0
CN(Cc1ccccc1)C(=O)c1ccc(NC(=O)Cc2cccc(NC(=O)C3CCCN(C(=O)C4CCC4)C3)c2)cc1 (configuration not stated)	-	0	0	0	-	-

Bioassay records as filed in PubChem BioAssay.
